Columns and labels:
[1] = Antiproliferative activity against human DU145 cells assessed as reduction in cell viability after 3 days by WST-1 cell proliferation assay; format: functional, cell-based; settings: DU-145, 72 h
Outline: (§1)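 Cells from ATCC; PC-3 and LNCaP grown in RPMI-1640, DU145 in EMEM, each with 10% FBS and 1% penicillin/streptomycin, 37 °C, 5% CO2. 3,200 cells per well, treated at 5 concentrations for 3 days with 0.25% DMSO as vehicle control. WST-1 reagent added, 3 h at 37 °C, absorbance read at 430 nm. IC50 from linear fit of at least five doses, mean of at least triplicates.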

[2] = Potency index, ratio of silibinin IC50 to compound IC50 for antiproliferative activity against human DU145 cells; format: functional, DU-145
Outline: (§2)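 Ratio of silibinin IC50 to derivative IC50. Both come from the 3-day WST-1 assay run in parallel (5 doses, absorbance at 430 nm, IC50 from linear fit, at least triplicates).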

[3] = Potency index, ratio of silibinin IC50 to compound IC50 for antiproliferative activity against human PC3 cells; format: functional, PC-3; outline: as §2
LNCaP [4] = assay: Potency index, ratio of silibinin IC50 to compound IC50 for antiproliferative activity against human LNCAP cells; format: functional; outline: as §2
LNCaP [5] = assay: Antiproliferative activity against human LNCAP cells assessed as reduction in cell viability after 3 days by WST-1 cell proliferation assay; format: functional, cell-based; settings: 72 h; outline: as §1
[6] = Antiproliferative activity against human PC3 cells assessed as reduction in cell viability after 3 days by WST-1 cell proliferation assay; format: functional, cell-based; settings: PC-3, 72 h; outline: as §1

## CCCOc1cc(O)c2c(=O)c(OCCC)c(-c3ccc4c(c3)OC(c3ccc(O)c(OC)c3)C(CO)O4)oc2c1 (stereo unspecified)
[1]
  IC50: 20.6 µM
[2]
  Ratio IC50: 5
[3]
  Ratio IC50: 5
LNCaP [4]
  Ratio IC50: 4
LNCaP [5]
  IC50: 11 µM
[6]
  IC50: 17.4 µM

## CCCCCCOc1cc(O)c2c(c1)O[C@H](c1ccc3c(c1)OC(c1ccc(O)c(OC)c1)C(CO)O3)[C@@H](O)C2=O (stereo partly specified)
[1]
  IC50: 11.3 µM
[2]
  Ratio IC50: 8
[3]
  Ratio IC50: 12
LNCaP [4]
  Ratio IC50: 26
LNCaP [5]
  IC50: 1.65 µM
[6]
  IC50: 5.97 µM

## COc1cc(O)c2c(=O)c(O)c(-c3ccc4c(c3)OC(c3ccc(O)c(OC)c3)C(CO)O4)oc2c1 (stereo unspecified)
[1]
  IC50: 7.92 µM
[2]
  Ratio IC50: 12
[3]
  Ratio IC50: 30
LNCaP [4]
  Ratio IC50: 16
LNCaP [5]
  IC50: 2.76 µM
[6]
  IC50: 2.39 µM

## CCCCCOc1cc(O)c2c(c1)O[C@H](c1ccc3c(c1)OC(c1ccc(O)c(OC)c1)C(CO)O3)[C@@H](O)C2=O (stereo partly specified)
[1]
  IC50: 8.93 µM
[2]
  Ratio IC50: 10
[3]
  Ratio IC50: 12
LNCaP [4]
  Ratio IC50: 24
LNCaP [5]
  IC50: 1.78 µM
[6]
  IC50: 6.17 µM

## CCCCCOc1cc(O)c2c(=O)c(O)c(-c3ccc4c(c3)OC(c3ccc(O)c(OC)c3)C(CO)O4)oc2c1 (stereo unspecified)
[1]
  IC50: 6.92 µM
[2]
  Ratio IC50: 14
[3]
  Ratio IC50: 12
LNCaP [4]
  Ratio IC50: 9
LNCaP [5]
  IC50: 4.62 µM
[6]
  IC50: 6.05 µM

## CCCCCCCOc1cc(O)c2c(c1)O[C@H](c1ccc3c(c1)OC(c1ccc(O)c(OC)c1)C(CO)O3)[C@@H](O)C2=O (stereo partly specified)
[1]
  IC50: 17.4 µM
[2]
  Ratio IC50: 5
[3]
  Ratio IC50: 7
LNCaP [4]
  Ratio IC50: 9
LNCaP [5]
  IC50: 4.57 µM
[6]
  IC50: 10.9 µM

## CCCCOc1cc(O)c2c(=O)c(OCCCC)c(-c3ccc4c(c3)OC(c3ccc(O)c(OC)c3)C(CO)O4)oc2c1 (stereo unspecified)
[1]
  IC50: 36.5 µM
[2]
  Ratio IC50: 3
[3]
  Ratio IC50: 2
LNCaP [4]
  Ratio IC50: 1
LNCaP [5]
  IC50: 46.6 µM
[6]
  IC50: 45.8 µM

## CCCCCCOc1cc(O)c2c(=O)c(OCCCCCC)c(-c3ccc4c(c3)OC(c3ccc(O)c(OC)c3)C(CO)O4)oc2c1 (stereo unspecified)
[1]
  IC50: > 100 µM
[2]
  Ratio IC50: <1
[3]
  Ratio IC50: <1
LNCaP [4]
  Ratio IC50: <1
LNCaP [5]
  IC50: > 100 µM
[6]
  IC50: > 100 µM

## COc1cc(C2Oc3cc([C@H]4Oc5cc(OCc6ccccc6)cc(O)c5C(=O)[C@@H]4O)ccc3OC2CO)ccc1O (stereo partly specified)
[1]
  IC50: 8.77 µM
[2]
  Ratio IC50: 11
[3]
  Ratio IC50: 14
LNCaP [4]
  Ratio IC50: 21
LNCaP [5]
  IC50: 2.04 µM
[6]
  IC50: 5.29 µM

## CCOc1cc(O)c2c(=O)c(OCC)c(-c3ccc4c(c3)OC(c3ccc(O)c(OC)c3)C(CO)O4)oc2c1 (stereo unspecified)
[1]
  IC50: 10.4 µM
[2]
  Ratio IC50: 9
[3]
  Ratio IC50: 9
LNCaP [4]
  Ratio IC50: 8
LNCaP [5]
  IC50: 5.57 µM
[6]
  IC50: 8.5 µM

## CCCCCOc1cc(O)c2c(=O)c(OCCCCC)c(-c3ccc4c(c3)OC(c3ccc(O)c(OC)c3)C(CO)O4)oc2c1 (stereo unspecified)
[1]
  IC50: 28.7 µM
[2]
  Ratio IC50: 3
[3]
  Ratio IC50: 1
LNCaP [4]
  Ratio IC50: 1
LNCaP [5]
  IC50: 28.7 µM
[6]
  IC50: 52.1 µM

## COc1cc(C2Oc3cc([C@H]4Oc5cc(O)cc(O)c5C(=O)[C@@H]4O)ccc3OC2CO)ccc1O (stereo partly specified) [SILIBININ]
[1]
  IC50: 93.3 µM
LNCaP [5]
  IC50: 43 µM
[6]
  IC50: 72.7 µM

## CCCCOc1cc(O)c2c(=O)c(O)c(-c3ccc4c(c3)OC(c3ccc(O)c(OC)c3)C(CO)O4)oc2c1 (stereo unspecified)
[1]
  IC50: 5.81 µM
[2]
  Ratio IC50: 16
[3]
  Ratio IC50: 16
LNCaP [4]
  Ratio IC50: 13
LNCaP [5]
  IC50: 3.19 µM
[6]
  IC50: 4.55 µM

## CCCOc1cc(O)c2c(c1)O[C@H](c1ccc3c(c1)OC(c1ccc(O)c(OC)c1)C(CO)O3)[C@@H](O)C2=O (stereo partly specified)
[1]
  IC50: 30.3 µM
[2]
  Ratio IC50: 3
[3]
  Ratio IC50: 4
LNCaP [4]
  Ratio IC50: 9
LNCaP [5]
  IC50: 4.66 µM
[6]
  IC50: 18.5 µM

## CCCCCCCOc1cc(O)c2c(=O)c(O)c(-c3ccc4c(c3)OC(c3ccc(O)c(OC)c3)C(CO)O4)oc2c1 (stereo unspecified)
[1]
  IC50: 7.49 µM
[2]
  Ratio IC50: 12
[3]
  Ratio IC50: 10
LNCaP [4]
  Ratio IC50: 9
LNCaP [5]
  IC50: 4.81 µM
[6]
  IC50: 7.09 µM

## CCOc1cc(O)c2c(c1)O[C@H](c1ccc3c(c1)OC(c1ccc(O)c(OC)c1)C(CO)O3)[C@@H](O)C2=O (stereo partly specified)
[1]
  IC50: 27.7 µM
[2]
  Ratio IC50: 3
[3]
  Ratio IC50: 5
LNCaP [4]
  Ratio IC50: 123
LNCaP [5]
  IC50: 0.35 µM
[6]
  IC50: 16.1 µM

## CCCCCCCOc1cc(O)c2c(=O)c(OCCCCCCC)c(-c3ccc4c(c3)OC(c3ccc(O)c(OC)c3)C(CO)O4)oc2c1 (stereo unspecified)
[1]
  IC50: > 100 µM
[2]
  Ratio IC50: <1
[3]
  Ratio IC50: <1
LNCaP [4]
  Ratio IC50: <1
LNCaP [5]
  IC50: > 100 µM
[6]
  IC50: > 100 µM

## COc1cc(O)c2c(c1)O[C@H](c1ccc3c(c1)OC(c1ccc(O)c(OC)c1)C(CO)O3)[C@@H](O)C2=O (stereo partly specified)
[1]
  IC50: 25.1 µM
[2]
  Ratio IC50: 4
[3]
  Ratio IC50: 6
LNCaP [4]
  Ratio IC50: 98
LNCaP [5]
  IC50: 0.44 µM
[6]
  IC50: 12.4 µM

## CCCOc1cc(O)c2c(=O)c(O)c(-c3ccc4c(c3)OC(c3ccc(O)c(OC)c3)C(CO)O4)oc2c1 (stereo unspecified)
[1]
  IC50: 5.36 µM
[2]
  Ratio IC50: 17
[3]
  Ratio IC50: 15
LNCaP [4]
  Ratio IC50: 10
LNCaP [5]
  IC50: 4.41 µM
[6]
  IC50: 4.69 µM

## CCCCCCOc1cc(O)c2c(=O)c(O)c(-c3ccc4c(c3)OC(c3ccc(O)c(OC)c3)C(CO)O4)oc2c1 (stereo unspecified)
[1]
  IC50: 8.84 µM
[2]
  Ratio IC50: 11
[3]
  Ratio IC50: 10
LNCaP [4]
  Ratio IC50: 11
LNCaP [5]
  IC50: 4.01 µM
[6]
  IC50: 6.94 µM

## COc1cc(C2Oc3cc(-c4oc5cc(OCc6ccccc6)cc(O)c5c(=O)c4OCc4ccccc4)ccc3OC2CO)ccc1O (stereo unspecified)
[1]
  IC50: > 100 µM
[2]
  Ratio IC50: <1
[3]
  Ratio IC50: <1
LNCaP [4]
  Ratio IC50: <1
LNCaP [5]
  IC50: > 100 µM
[6]
  IC50: > 100 µM

## COc1cc(C2Oc3cc(-c4oc5cc(OCc6ccccc6)cc(O)c5c(=O)c4O)ccc3OC2CO)ccc1O (stereo unspecified)
[1]
  IC50: 8.97 µM
[2]
  Ratio IC50: 10
[3]
  Ratio IC50: 9
LNCaP [4]
  Ratio IC50: 12
LNCaP [5]
  IC50: 3.71 µM
[6]
  IC50: 7.98 µM

## COc1cc(O)c2c(=O)c(OC)c(-c3ccc4c(c3)OC(c3ccc(O)c(OC)c3)C(CO)O4)oc2c1 (stereo unspecified)
[1]
  IC50: 22.2 µM
[2]
  Ratio IC50: 4
[3]
  Ratio IC50: 5
LNCaP [4]
  Ratio IC50: 6
LNCaP [5]
  IC50: 6.88 µM
[6]
  IC50: 15.3 µM

## CCCCOc1cc(O)c2c(c1)O[C@H](c1ccc3c(c1)OC(c1ccc(O)c(OC)c1)C(CO)O3)[C@@H](O)C2=O (stereo partly specified)
[1]
  IC50: 12 µM
[2]
  Ratio IC50: 8
[3]
  Ratio IC50: 14
LNCaP [4]
  Ratio IC50: 17
LNCaP [5]
  IC50: 2.51 µM
[6]
  IC50: 5.38 µM
